# Laboratory results reported in ChEMBL document CHEMBL4402518, “Identification of Novel Medulloblastoma Cell-Targeting Peptides for Use in Selective Chemotherapy Drug Delivery” (J Med Chem, 2020).
# The source made the active and inactive calls. The rule behind the calls is not given here. Peptide text beside a SMILES is read from it. * marks the point of attachment. Glutaryl(5-(14-O-Dox)) = COc1cccc2c1C(=O)c1c(O)c3c(c(O)c1C2=O)C[C@@](O)(C(=O)COC(=O)CCCC(=O)*)C[C@@H]3O[C@H]1C[C@H](N)[C@H](O)[C@H](C)O1
# Key:
# [1] = tested on: Daoy; test: Binding affinity to human DaOY cell surface measured after 15 mins incubation using C-terminal FITC labeled compound by Live cell confocal microscopy; assay type: cell-based
# [2] = tested on: Daoy; test: Cytotoxicity against human DaOY cells assessed as reduction in cell viability incubated for 72 hrs; assay type: cell-based
# Outline: (§1)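 Cells treated at increasing concentrations, with viability read 72 hours post-treatment by alamar blue assay. Data are mean ± S.E.M. from 3 independent experiments.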
# [3] = Drug uptake in human DaOY cells assessed as drug internalization at 0.1 to 1000 uM incubated for 24 hrs using C-terminal FITC-labeled compound by flow cytometry; assay type: ADME, cell-based
# Outline: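 FITC-labelled peptide at differing concentrations for 24 h, then cell-associated green fluorescence intensity measured by flow cytometry. Cells given non-fluorescent peptide served as control; n = 3 independent experiments.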
# [4] = Cytotoxicity against human NHA cells assessed as reduction in cell viability incubated for 72 hrs; assay type: cell-based; outline: as §1
# [5] = Drug uptake in human DaOY cells assessed as drug internalization at 0.25 to 100 uM incubated for 24 hrs using C-terminal FITC labeled compound by confocal microscopy; assay type: ADME, cell-based
# Outline: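 Medulloblastoma cells exposed 24 h to fluorescently labelled peptide at 0.25 μM, 25 μM and 100 μM, then imaged by confocal microscopy. Cell membrane stained red, nucleus blue, peptide green. Untreated cells served as control.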
# [6] = Solubility of the compound in water using C-terminal FITC-labeled compound; assay type: physicochemical; conditions: buffer
# [7] = tested on: MRC5; test: Cytotoxicity against human MRC5 cells assessed as reduction in cell viability incubated for 72 hrs; assay type: cell-based; conditions: mrc5, 72 h; outline: as §1
# [8] = Stability of the compound in water using C-terminal FITC-labeled compound; assay type: physicochemical; conditions: buffer
# [9] = Stability in mouse serum at 250 uM incubated for up to 4 hrs MALDI-TOF analysis; assay type: ADME, cell-free
# [10] = tested on: Daoy; test: Cytotoxicity against human DaOY cells assessed as reduction in cell viability incubated for 72 hrs by AlamarBlue cell viability assay; assay type: functional, cell-based; outline: as §1
# [11] = Stability in human serum at 250 uM incubated for up to 4 hrs MALDI-TOF analysis; assay type: ADME, cell-free
# [12] = Cytotoxicity against human NHA cells assessed as reduction in cell viability incubated for 72 hrs by AlamarBlue cell viability assay; assay type: cell-based; outline: as §1
# [13] = Stability in human serum incubated for up to 4 hrs by LC-MS/MS analysis; assay type: ADME, cell-free
# [14] = Selectivity index, ratio of IC50 for human MRC5 cells to IC50 for human DaOY cells incubated for 72 hrs by AlamarBlue cell viability assay
# [15] = Ratio of IC50 of compound to IC50 of doxorubicin for cytotoxicity against human MRC5 cells assessed as reduction in cell viability incubated for 72 hrs by AlamarBlue cell viability assay; assay type: cell-based; conditions: read-out: Ratio IC50
# [16] = Stability in mouse serum incubated for up to 4 hrs by LC-MS/MS analysis; assay type: ADME, cell-free
# [17] = Ratio of IC50 of compound to IC50 of doxorubicin for cytotoxicity against human NHA cells assessed as reduction in cell viability incubated for 72 hrs by AlamarBlue cell viability assay; assay type: cell-based; conditions: read-out: Ratio IC50
# [18] = Drug uptake in human DaOY cells assessed as drug internalization at 0.25 uM pretreated with actin polymerization inhibitor/macropinocytosis inhibitor, cytochalasin D 1 hr prior to compound addition and measured after 3 hrs by flow cytometry; assay type: ADME, cell-based
# Outline: (§2)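 To probe endocytic routes, cells were first pre-treated with non-toxic concentrations of one of four inhibitors before compound exposure. The inhibitors were genistein (caveolae), cytochalasin D (actin/macropinocytosis), amiloride hydrochloride (caveolae/macropinocytosis) and chlorpromazine hydrochloride (clathrin).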
# [19] = Selectivity index, ratio of IC50 for human NHA cells to IC50 for human DaOY cells incubated for 72 hrs by AlamarBlue cell viability assay
# [20] = Drug uptake in human DaOY cells assessed as drug internalization at 0.25 uM measured after 3 hrs by flow cytometry; assay type: ADME, cell-based
# [21] = tested on: MRC5; test: Cytotoxicity against human MRC5 cells assessed as reduction in cell viability incubated for 72 hrs by AlamarBlue cell viability assay; assay type: cell-based; conditions: MRC5, 72 h; outline: as §1
# [22] = Drug uptake in human DaOY cells assessed as drug internalization at 0.25 uM measured after 15 to 60 mins by confocal microscopy; assay type: ADME, cell-based
# [23] = Drug uptake in human DaOY cells assessed as primary life time at 0.25 uM measured after 3 hrs by fluorescence live imaging microscopy analysis; assay type: ADME, cell-based
# [24] = Drug uptake in human DaOY cells assessed as secondary lifetime at 0.25 uM measured after 3 hrs by fluorescence live imaging microscopy analysis; assay type: ADME, cell-based
# [25] = Drug uptake in human DaOY cells assessed as drug localization by measuring punctuate pattern of expression throughout cell cytoplasm, perinuclear and nuclear region at 0.25 uM measured after 15 to 30 mins by confocal microscopy; assay type: ADME, cell-based
# [26] = Drug uptake in human DaOY cells assessed as drug internalization at 0.25 uM pretreated with caveloae/macropinocytosis inhibitor, amiloride hydrochloride 1 hr prior to compound addition and measured after 3 hrs by flow cytometry; assay type: ADME, cell-based; outline: as §2
# [27] = Drug uptake in human DaOY cells assessed as drug localization in nucleus at 0.25 uM pretreated with actin polymerization inhibitor/macropinocytosis inhibitor, cytochalasin D 1 hr prior to compound addition and measured after 3 hrs by fluorescence live imaging microscopy analysis; assay type: ADME, cell-based
# [28] = Drug uptake in human DaOY cells assessed as drug internalization at 0.25 uM pretreated with caveloae-uptake inhibitor, genistein 1 hr prior to compound addition and measured after 3 hrs by flow cytometry; assay type: ADME, cell-based; outline: as §2
# [29] = Drug uptake in human DaOY cells assessed as drug localization in perinuclear and nuclear regions of cell at 0.25 uM measured after 15 to 30 mins by confocal microscopy; assay type: ADME, cell-based
# [30] = Drug uptake in human DaOY cells assessed as drug localization in cytoplasm at 0.25 uM pretreated with actin polymerization inhibitor/macropinocytosis inhibitor, cytochalasin D 1 hr prior to compound addition and measured after 3 hrs by fluorescence live imaging microscopy analysis; assay type: ADME, cell-based
# [31] = Drug uptake in human DaOY cells assessed as drug internalization at 0.25 uM pretreated with clathrin-mediated endocytosis inhibitor, chlorpromazine hydrochloride 1 hr prior to compound addition and measured after 3 hrs by flow cytometry; assay type: ADME, cell-based; outline: as §2
# [32] = Drug uptake in human DaOY cells assessed as drug localization in nucleus at 0.25 uM measured after 3 hrs by […]; assay type: ADME, cell-based
molecule,measurement,setting,value
H-FSRPAFL-OH,Activity,[1],Active
same,Activity,[2],Non-Toxic
same,Drug uptake,[3],Active
same,Activity,[4],Non-Toxic
same,Drug uptake,[5],Active
same,solubility,[6],Soluble
same,Activity,[7],Non-Toxic
same,Stability,[8],Stable
COc1cccc2c1C(=O)c1c(O)c3c(c(O)c1C2=O)C[C@@](O)(C(=O)COC(=O)CCCC(=O)N[C@@H](Cc1ccccc1)C(=O)N[C@@H](CO)C(=O)N[C@@H](CCCNC(=N)N)C(=O)N1CCC[C@H]1C(=O)N[C@@H](C)C(=O)N[C@@H](Cc1ccccc1)C(=O)N[C@@H](CC(C)C)C(=O)O)C[C@@H]3O[C@H]1C[C@H](N)[C@H](O)[C@H](C)O1 ({Glutaryl(5-(14-O-Dox))}-FSRPAFL-OH),Stability,[9],Stable
same,IC50,[10],25 nM
same,Stability,[11],Stable
same,IC50,[12],842 nM
same,Stability,[13],Stable
same,Ratio IC50,[14],430.2
same,selectivity ratio at 72 h,[15],> 72
same,Stability,[16],Stable
same,selectivity ratio at 72 h,[17],> 7.4
same,Drug uptake,[18],Not Active
same,Ratio IC50,[19],33.7
same,Drug uptake,[20],Active
same,IC50,[21],10800 nM
same,Drug uptake,[22],Active
same,Time,[23],4.3 nanoseconds
same,Time,[24],1.3 nanoseconds
same,Drug uptake,[25],Active
COc1cccc2c1C(=O)c1c(O)c3c(c(O)c1C2=O)C[C@@](O)(C(=O)CO)C[C@@H]3O[C@H]1C[C@H](N)[C@H](O)[C@H](C)O1 [DOXORUBICIN],IC50,[10],8.8 nM
same,Drug uptake,[26],Active
same,IC50,[12],113 nM
same,Ratio IC50,[14],16.8
same,Drug uptake,[27],Active
same,Drug uptake,[28],Active
same,Drug uptake,[29],Active
same,Drug uptake,[30],Active
same,Drug uptake,[18],Active
same,Ratio IC50,[19],12.8
same,Drug uptake,[31],Active
same,IC50,[21],148 nM
same,Drug uptake,[22],Active
same,Drug uptake,[32],Active
same,Time,[23],4.3 nanoseconds
same,Time,[24],1.3 nanoseconds
COc1cccc2c1C(=O)c1c(O)c3c(c(O)c1C2=O)C[C@@](O)(C(=O)COC(=O)CCCC(=O)N[C@H](C(=O)NCC(=O)NCC(=O)N[C@@H](CC(C)C)C(=O)N[C@@H](CO)C(=O)N[C@@H](Cc1c[nH]cn1)C(=O)N[C@@H](CCCNC(=N)N)C(=O)O)C(C)C)C[C@@H]3O[C@H]1C[C@H](N)[C@H](O)[C@H](C)O1 ({Glutaryl(5-(14-O-Dox))}-VGGLSHR-OH),IC50,[10],130 nM
